Assay type in all cases: functional
The subject of assay [1] is Radical scavenging activity. In words: Antioxidant activity assessed as DPPH radical scavenging activity at 100 ug/mL after 30 mins. In outline:
(§1)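 Oxime ethers tested by DPPH radical scavenging (Blois method, slightly modified). Sample and DPPH solution mixed gently and left at room temperature for 30 min. Optical density read at 530 nm on a microplate reader. Scavenging reported as % inhibition at each test concentration.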
A general note: The DPPH test is a chemical assay of radical scavenging.

For assay [2], the system named is Mycobacterium tuberculosis. In words: Antituberculosis activity against Mycobacterium tuberculosis H37Rv. In outline:
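Zone-of-inhibition assay against M. tuberculosis H37Rv. Zone diameters were scored on an activity index: 0–5 mm, 6–10 mm (+), 11–15 mm (++), 16–20 mm (+++), and a top band (++++) for larger zones.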

Assay [3] concerns Radical scavenging activity. In words: Antioxidant activity assessed as DPPH radical scavenging activity at 200 ug/mL after 30 mins. In outline:
as §1

Assay [4] deals with Radical scavenging activity. Kind of assay: Antioxidant activity assessed as DPPH radical scavenging activity at 10 ug/mL after 30 mins. In outline:
as §1

Assay [5] deals with Radical scavenging activity. In words: Antioxidant activity assessed as DPPH radical scavenging activity at 400 ug/mL after 30 mins. In outline: as §1
Assay [6] concerns Radical scavenging activity. In words: Antioxidant activity assessed as DPPH radical scavenging activity at 800 ug/mL after 30 mins. In outline:
as §1

As usually defined, the inhibition is the relative decrease from the control value, in per cent. As to `CCCCOc1ccc([C@H]2N[C@@H](c3ccc(OCCCC)cc3)[C@H]3CCC[C@@H]2/C3=N\OC)cc1`, the inhibition was found to be 27.8% in assay [1] and 43.9% in assay [3]. In addition, the “inhibition zone (IZ)” value in assay [2] was determined as 6 mm.

For `CO/N=C1\[C@H]2CCC[C@@H]1[C@H](c1ccc(Cl)cc1)N(C)[C@@H]2c1ccc(Cl)cc1`, in assay [1], the inhibition stood at 11.9%. Besides, the “inhibition zone (IZ)” value in assay [2] turned out to be 11 mm.

`O=C1O[C@H]([C@@H](O)CO)C(O)=C1O`: in assay [4], the inhibition was 98.5%.

Regarding `CO/N=C1\[C@H]2CCC[C@@H]1[C@H](c1ccc(F)cc1)N[C@@H]2c1ccc(F)cc1`, the inhibition in assay [1] worked out at 3.6%. Moreover, in assay [2], the “inhibition zone (IZ)” value is on record as 16 mm.

Take `CO/N=C1\[C@H]2CCC[C@@H]1[C@H](c1ccc(OCc3ccccc3)cc1)N[C@@H]2c1ccc(OCc2ccccc2)cc1`: the inhibition in assay [1] was 27.9%; in assay [3] it was 47.8%. Further, the “inhibition zone (IZ)” value in assay [2] was “<=21 mm”.

Consider `CCOc1ccc([C@H]2N[C@@H](c3ccc(OCC)cc3)[C@H]3CCC[C@@H]2/C3=N\OC)cc1`, for which the inhibition in assay [1] is 23.2%; in assay [3], 30.8%. Besides, the “inhibition zone (IZ)” value in assay [2] came to 6 mm.

`CO/N=C1\[C@H]2CCC[C@@H]1[C@H](c1ccc(C)cc1)N(C)[C@@H]2c1ccc(C)cc1`: the inhibition in assay [1] amounted to 19.8%; in assay [3], 22%. In assay [2], the “inhibition zone (IZ)” value turned out to be 6 mm.

For the molecule `CCOc1ccccc1[C@H]1N[C@@H](c2ccccc2OCC)[C@H]2CCC[C@@H]1/C2=N\OC`, the inhibition in assay [1] was 10.2%. Besides, the “inhibition zone (IZ)” value in assay [2] worked out at 6 mm.

As to `CO/N=C1\[C@H]2CCC[C@@H]1[C@H](c1ccc(Cl)cc1)N[C@@H]2c1ccc(Cl)cc1`, the inhibition in assay [1] was 6.58%. For the same molecule, in assay [2], the “inhibition zone (IZ)” value is listed as 11 mm.

Consider `CO/N=C1\[C@H]2CCC[C@@H]1[C@H](c1cccc(OC)c1)N[C@@H]2c1cccc(OC)c1`, for which, in assay [1], the inhibition is 13.5%.

As to `CO/N=C1\[C@H]2CCC[C@@H]1[C@H](c1cccc(Br)c1)N[C@@H]2c1cccc(Br)c1`, in assay [1], the inhibition worked out at 4.35%.

As for `CO/N=C1\[C@H]2CCC[C@@H]1[C@H](c1ccccc1)N(C)[C@@H]2c1ccccc1`, the values for the inhibition in assay [1] and in assay [3] were 10.7% and 13.8%, respectively.

For the molecule `CO/N=C1\[C@H]2CCC[C@@H]1[C@H](c1ccccc1Cl)N(C)[C@@H]2c1ccccc1Cl`, the inhibition in assay [1] turned out to be 11.4%. In addition, the “inhibition zone (IZ)” value in assay [2] was 11 mm.

Consider `CO/N=C1\[C@H]2CCC[C@@H]1[C@H](c1ccccc1Cl)N[C@@H]2c1ccccc1Cl`, for which, in assay [1], the inhibition is 6.47%. Also, the “inhibition zone (IZ)” value in assay [2] is 6 mm.

As for `CCc1ccc([C@H]2N[C@@H](c3ccc(CC)cc3)[C@H]3CCC[C@@H]2/C3=N\OC)cc1`, the inhibition in assay [1] worked out at 11.9%. The “inhibition zone (IZ)” value in assay [2] worked out at 0 mm.

Consider `CO/N=C1\[C@H]2CCC[C@@H]1[C@H](c1ccccc1C)N(C)[C@@H]2c1ccccc1C`, for which the inhibition in assay [1] is 15.3%. Moreover, in assay [2], the “inhibition zone (IZ)” value was determined as 6 mm.

For the molecule `CO/N=C1\[C@H]2CCC[C@@H]1[C@H](c1cccc(Cl)c1)N[C@@H]2c1cccc(Cl)c1`, the inhibition in assay [1] turned out to be 4.77%. In assay [2], the “inhibition zone (IZ)” value is reported as 0 mm.

Take `CO/N=C1\[C@H]2CCC[C@@H]1[C@H](c1ccc(OC)cc1)N(C)[C@@H]2c1ccc(OC)cc1`: the inhibition in assay [1] was found to be 20.9%; in assay [5] it was 58.8%; in assay [3], 41.9%. Further, the “inhibition zone (IZ)” value in assay [2] is recorded as 6 mm.

Consider `CO/N=C1\[C@H]2CCC[C@@H]1[C@H](c1ccc(OC)cc1)N[C@@H]2c1ccc(OC)cc1`, for which the inhibition in assay [1] amounted to 13.9%. In addition, the “inhibition zone (IZ)” value in assay [2] turned out to be 6 mm.

For the molecule `CCCOc1ccc([C@H]2N[C@@H](c3ccc(OCCC)cc3)[C@H]3CCC[C@@H]2/C3=N\OC)cc1`, the values for the inhibition in assay [1] and in assay [3] were 23.9% and 38.5%, respectively. In addition, the “inhibition zone (IZ)” value in assay [2] is on record as 6 mm.

For the molecule `CO/N=C1\[C@H]2CCC[C@@H]1[C@H](c1ccc(SC)cc1)N[C@@H]2c1ccc(SC)cc1`, the inhibition in assay [1] was found to be 17.6%; in assay [3], 22.5%. Further, the “inhibition zone (IZ)” value in assay [2] is recorded as 11 mm.

`CO/N=C1\[C@H]2CCC[C@@H]1[C@H](c1ccc(F)cc1)N(C)[C@@H]2c1ccc(F)cc1`: the inhibition in assay [1] is 2.4%. The “inhibition zone (IZ)” value in assay [2] is reported as “<=21 mm”.

As to `CO/N=C1\[C@H]2CCC[C@@H]1[C@H](c1ccccc1OC)N(C)[C@@H]2c1ccccc1OC`, the values for the inhibition in assay [1], in assay [5] and in assay [3] were 15.4%, 40.2% and 24.9%, respectively.

As to `CO/N=C1\[C@H]2CCC[C@@H]1[C@H](c1cccc(OC)c1)N(C)[C@@H]2c1cccc(OC)c1`, the figures for the inhibition in assay [1], in assay [5] and in assay [3] were 10.7%, 26.8% and 13.8%, respectively.

On to `CO/N=C1\[C@H]2CCC[C@@H]1[C@H](c1ccccc1OC)N[C@@H]2c1ccccc1OC`, for which the inhibition in assay [1] came out at 16%; in assay [3], 20.7%. The “inhibition zone (IZ)” value in assay [2] worked out at 6 mm.

Take `CO/N=C1\[C@H]2CCC[C@@H]1[C@H](c1ccccc1F)N[C@@H]2c1ccccc1F`: the inhibition in assay [1] worked out at 2.33%. Moreover, the “inhibition zone (IZ)” value in assay [2] is reported as 11 mm.

As to `CO/N=C1\[C@H]2CCC[C@@H]1[C@H](c1ccc(Br)cc1)N[C@@H]2c1ccc(Br)cc1`, in assay [1], the inhibition was 5.72%. Moreover, the “inhibition zone (IZ)” value in assay [2] was determined as 0 mm.

Consider `C=CCOc1ccc([C@H]2N[C@@H](c3ccc(OCC=C)cc3)[C@H]3CCC[C@@H]2/C3=N\OC)cc1`, for which the inhibition is 21.7% in assay [1], 31.8% in assay [5] and 25.8% in assay [3]. The “inhibition zone (IZ)” value in assay [2] is reported as “<=21 mm”.

Take `CO/N=C1\[C@H]2CCC[C@@H]1[C@H](c1ccccc1C)N[C@@H]2c1ccccc1C`: the inhibition in assay [1] is 9.5%. Besides, the “inhibition zone (IZ)” value in assay [2] is given as 0 mm.

Regarding `CO/N=C1\[C@H]2CCC[C@@H]1[C@H](c1ccc(C(C)C)cc1)N[C@@H]2c1ccc(C(C)C)cc1`, the inhibition in assay [1] was 15.3%. In assay [2], the “inhibition zone (IZ)” value is recorded as 6 mm.

As for `CO/N=C1\[C@H]2CCC[C@@H]1[C@H](c1ccc(Br)cc1)N(C)[C@@H]2c1ccc(Br)cc1`, the inhibition in assay [1] turned out to be 12.1%. Also, in assay [2], the “inhibition zone (IZ)” value stood at 0 mm.

For the molecule `NNC(=O)c1ccncc1` [ISONIAZID], the “inhibition zone (IZ)” value in assay [2] is “<=21 mm”.

As for `CO/N=C1\[C@H]2CCC[C@@H]1[C@H](c1cccc(F)c1)N[C@@H]2c1cccc(F)c1`, the inhibition in assay [1] is 0.97%. The “inhibition zone (IZ)” value in assay [2] turned out to be 6 mm.

As to `CO/N=C1\[C@H]2CCC[C@@H]1[C@H](c1ccc(OC(C)=O)c(OC)c1)N[C@@H]2c1ccc(OC(C)=O)c(OC)c1`, the inhibition is 32.4% in assay [1], 78.3% in assay [5], 88.8% in assay [6] and 52.9% in assay [3].

In the case of `CO/N=C1\[C@H]2CCC[C@@H]1[C@H](c1ccccc1Br)N[C@@H]2c1ccccc1Br`, the inhibition in assay [1] stood at 5.28%.

For `CO/N=C1\[C@H]2CCC[C@@H]1[C@H](c1ccc(C)cc1)N[C@@H]2c1ccc(C)cc1`, in assay [1], the inhibition worked out at 14.5%. Further, in assay [2], the “inhibition zone (IZ)” value stood at 0 mm.

As for `CO/N=C1\[C@H]2CCC[C@@H]1[C@H](c1ccccc1)N[C@@H]2c1ccccc1`, the inhibition in assay [1] came to 10.5%; in assay [5], 24.4%; in assay [3], 18.7%. The “inhibition zone (IZ)” value in assay [2] was found to be 0 mm.

The values above are taken from ChEMBL document CHEMBL1759851, “Facile synthesis and stereochemical investigation of Mannich base derivatives: evaluation of antioxidant property and antituberculostic potency” (2011).
